# Measurements of several laboratories.
# Lines come from different studies, so protocols differ.
# ADRB2: Beta-2 adrenergic receptor (ADRB2, Homo sapiens, UniProt P07550)
SMILES,target,assay,conditions,endpoint,value
CCOc1ccccc1OCCN[C@H](C)Cc1ccc(OC)c(S(N)(=O)=O)c1,ADRB2,"ligand displacement, radioligand",,IC50,2.2 µM
NCC(O)c1cc(O)c(O)cc1F (stereo not drawn),"Beta-2 adrenergic receptor (ADRB2, Homo sapiens, UniProt P07550, N293Q)","ligand displacement, radioligand",cell membranes,Ki,3330 µM
COc1ccc(OC)c(C(O)C(C)N)c1 (stereo not drawn),ADRB2,"ligand displacement, radioligand",cell membranes,IC50,12.3 µM
NCC(O)c1ccc(O)c(O)c1F (stereo not drawn),"Beta-2 adrenergic receptor (ADRB2, Homo sapiens, UniProt P07550, N293A)","ligand displacement, radioligand",cell membranes,Ki,319 µM
CC(N)Cc1c[nH]c2ccc(OCc3cccs3)cc12 (stereo not drawn),ADRB2,"ligand displacement, radioligand",cell membranes,IC50,9.42 µM
C[C@H](N)Cn1ncc2ccc3c(c21)CCCO3,ADRB2,"cAMP, agonist",,EC50,> 100 µM
CN1CCC(=C2c3ccccc3CCc3sccc32)CC1,ADRB2,"ligand displacement, radioligand",,IC50,5.8 µM
CCC1(COCc2ccccc2F)CCC(C)(C)O1 (stereo not drawn),ADRB2,"calcium signal, agonist, fluorescence",,EC50,17 µM
CC(Cc1ccc2c(c1)OCO2)NCC(O)c1ccc(O)c(O)c1 (stereo not drawn),ADRB2,"β-arrestin recruitment, agonist",,EC50,0.00631 µM
